Measured values: ChEMBL document CHEMBL3124820, “Design, synthesis and biological evaluation of hetero-aromatic moieties substituted pyrrole-2-carbonitrile derivatives as dipeptidyl peptidase IV inhibitors” (Eur J Med Chem, 2014)
One block for each molecule: values may come before it.

Assays:
CYP2C9 = CYP2C9 (Homo sapiens, UniProt P11712); test: Inhibition of CYP2C9 (unknown origin) at 100 uM relative to control; format: ADME
CYP3A4 = CYP3A4 (Homo sapiens, UniProt P08684); test: Inhibition of CYP3A4 (unknown origin) at 100 uM relative to control; format: ADME
[1] = molecular target: Voltage-gated inwardly rectifying potassium channel KCNH2 (Homo sapiens, UniProt Q12809); test: Inhibition of human ERG expressed in CHO-ZG cells after 20 mins by FluxOR thallium assay
[2] = Oral bioavailability in Sprague-Dawley rat at 50 mg/kg; format: ADME, organism-based; conditions: in vivo
Method in brief: (§1)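 Sprague-Dawley rats were dosed orally or intravenously, and blood was sampled after dosing. Plasma was separated by centrifugation and deproteinized with methanol containing an internal standard. The supernatant was diluted with methanol, centrifuged again and quantified by LC/MS/MS.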

[3] = Apparent clearance in Sprague-Dawley rat at 20 mg/kg, iv; format: ADME, organism-based; set-up: dose 20 mg/kg, route intravenous; conditions: in vivo, read-out: CL(app) (converted); method in brief: as §1
[4] = Half life in Sprague-Dawley rat at 20 mg/kg, iv; format: ADME, organism-based; set-up: dose 20 mg/kg, route intravenous; conditions: in vivo; method in brief: as §1
[5] = Half life in Sprague-Dawley rat at 50 mg/kg, po; format: ADME, organism-based; set-up: dose 50 mg/kg, route oral; conditions: in vivo; method in brief: as §1
[6] = Mean residence time in Sprague-Dawley rat at 20 mg/kg, iv; format: ADME, organism-based; set-up: dose 20 mg/kg, route intravenous; conditions: in vivo; method in brief: as §1
[7] = Mean residence time in Sprague-Dawley rat at 50 mg/kg, po; format: ADME, organism-based; set-up: dose 50 mg/kg, route oral; conditions: in vivo; method in brief: as §1
[8] = AUC (0 to infinity) in Sprague-Dawley rat at 20 mg/kg, iv; format: ADME, organism-based; set-up: time infinity, dose 20 mg/kg, route intravenous; conditions: plasma; method in brief: as §1
[9] = AUC (0 to infinity) in Sprague-Dawley rat at 50 mg/kg, po; format: ADME, organism-based; set-up: time infinity, dose 50 mg/kg, route oral; conditions: plasma; method in brief: as §1
[10] = AUC (0 to t) in Sprague-Dawley rat at 20 mg/kg, iv; format: ADME, organism-based; set-up: dose 20 mg/kg, route intravenous; conditions: plasma; method in brief: as §1
[11] = AUC (0 to t) in Sprague-Dawley rat at 50 mg/kg, po; format: ADME, organism-based; set-up: dose 50 mg/kg, route oral; conditions: plasma; method in brief: as §1
[12] = Cmax in Sprague-Dawley rat at 20 mg/kg, iv; format: ADME, organism-based; set-up: dose 20 mg/kg, route intravenous; conditions: in vivo; method in brief: as §1
[13] = Cmax in Sprague-Dawley rat at 50 mg/kg, po; format: ADME, organism-based; set-up: dose 50 mg/kg, route oral; conditions: in vivo; method in brief: as §1
[14] = Tmax in Sprague-Dawley rat at 20 mg/kg, iv; format: ADME, organism-based; set-up: dose 20 mg/kg, route intravenous; conditions: in vivo; method in brief: as §1
[15] = Tmax in Sprague-Dawley rat at 50 mg/kg, po; format: ADME, organism-based; set-up: dose 50 mg/kg, route oral; conditions: in vivo
Method in brief: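 Sprague-Dawley rats dosed orally (i.v. arm run in parallel). Blood collected after dosing and centrifuged to plasma. Plasma deproteinized with methanol containing an internal standard, centrifuged, and the supernatant diluted in methanol and recentrifuged. Drug levels in the supernatant quantified by LC/MS/MS, and Tmax taken from the plasma concentration-time profile.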

Mus musculus [16] = test: Antidiabetic activity in C57BKS db/db mouse assessed as blood glucose level at 50 mg/kg/day administered for 5 weeks followed by glucose challenge at 6 hrs starvation of post last dose measured at 120 mins by OGTT (reference value: 28.1 +/- 1.3 mmol/L); format: functional
Method in brief: (§2)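 C57BKS db/db mice received 5, 15 or 50 mg/kg/day for 5 weeks. Vehicle was 0.5% methylcellulose at 10 mL/kg/day. In week 5, mice were fasted 6 h and given an oral glucose load of 1.5 g/kg, then blood glucose was recorded over the glucose tolerance test. Data are mean ± SE, compared with Student's t-test.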

Mus musculus [17] = test: Antidiabetic activity in C57BKS db/db mouse assessed as blood glucose level at 50 mg/kg/day administered for 5 weeks followed by glucose challenge at 6 hrs starvation of post last dose measured at 90 mins by OGTT (reference value: 27.2 +/- 1.3 mmol/L); format: functional; method in brief: as §2
Mus musculus [18] = test: Antidiabetic activity in C57BKS db/db mouse assessed as blood glucose level at 50 mg/kg/day administered for 5 weeks followed by glucose challenge at 6 hrs starvation of post last dose measured at 60 mins by OGTT (reference value: 30.2 +/- 1.5 mmol/L); format: functional; method in brief: as §2
Mus musculus [19] = test: Antidiabetic activity in C57BKS db/db mouse assessed as blood glucose level at 50 mg/kg/day administered for 5 weeks followed by glucose challenge at 6 hrs starvation of post last dose measured at 30 mins by OGTT (reference value: 46.6 +/- 2.2 mmol/L); format: functional; method in brief: as §2
Mus musculus [20] = test: Antidiabetic activity in C57BKS db/db mouse assessed as blood glucose level at 50 mg/kg/day administered for 5 weeks followed by glucose challenge at 6 hrs starvation of post last dose measured immediately by OGTT (reference value: 25 +/- 1.2 mmol/L); format: functional; method in brief: as §2
Mus musculus [21] = test: Antidiabetic activity in C57BKS db/db mouse assessed as blood glucose level at 15 mg/kg/day administered for 5 weeks followed by glucose challenge at 6 hrs starvation of post last dose measured at 120 mins by OGTT (reference value: 28.1 +/- 1.3 mmol/L); format: functional; method in brief: as §2
Mus musculus [22] = test: Antidiabetic activity in C57BKS db/db mouse assessed as blood glucose level at 15 mg/kg/day administered for 5 weeks followed by glucose challenge at 6 hrs starvation of post last dose measured at 90 mins by OGTT (reference value: 27.2 +/- 1.3 mmol/L); format: functional; method in brief: as §2
Mus musculus [23] = test: Antidiabetic activity in C57BKS db/db mouse assessed as blood glucose level at 15 mg/kg/day administered for 5 weeks followed by glucose challenge at 6 hrs starvation of post last dose measured at 60 mins by OGTT (reference value: 30.2 +/- 1.5 mmol/L); format: functional; method in brief: as §2
Mus musculus [24] = test: Antidiabetic activity in C57BKS db/db mouse assessed as blood glucose level at 15 mg/kg/day administered for 5 weeks followed by glucose challenge at 6 hrs starvation of post last dose measured at 30 mins by OGTT (reference value: 46.6 +/- 2.2 mmol/L); format: functional; method in brief: as §2
Mus musculus [25] = test: Antidiabetic activity in C57BKS db/db mouse assessed as blood glucose level at 5 mg/kg/day administered for 5 weeks followed by glucose challenge at 6 hrs starvation of post last dose measured at 120 mins by OGTT (reference value: 28.1 +/- 1.3 mmol/L); format: functional; method in brief: as §2
Mus musculus [26] = test: Antidiabetic activity in C57BKS db/db mouse assessed as blood glucose level at 15 mg/kg/day administered for 5 weeks followed by glucose challenge at 6 hrs starvation of post last dose measured immediately by OGTT (reference value: 25 +/- 1.2 mmol/L); format: functional; method in brief: as §2
Mus musculus [27] = test: Antidiabetic activity in C57BKS db/db mouse assessed as blood glucose level at 5 mg/kg/day administered for 5 weeks followed by glucose challenge at 6 hrs starvation of post last dose measured at 90 mins by OGTT (reference value: 27.2 +/- 1.3 mmol/L); format: functional; method in brief: as §2
Mus musculus [28] = test: Antidiabetic activity in C57BKS db/db mouse assessed as blood glucose level at 5 mg/kg/day administered for 5 weeks followed by glucose challenge at 6 hrs starvation of post last dose measured at 60 mins by OGTT (reference value: 30.2 +/- 1.5 mmol/L); format: functional; method in brief: as §2
Mus musculus [29] = test: Antidiabetic activity in C57BKS db/db mouse assessed as blood glucose level at 5 mg/kg/day administered for 5 weeks followed by glucose challenge at 6 hrs starvation of post last dose measured at 30 mins by OGTT (reference value: 46.6 +/- 2.2 mmol/L); format: functional; method in brief: as §2
Mus musculus [30] = test: Antidiabetic activity in C57BKS db/db mouse assessed as blood glucose level at 5 mg/kg/day administered for 5 weeks followed by glucose challenge at 6 hrs starvation of post last dose measured immediately by OGTT (reference value: 25 +/- 1.2 mmol/L); format: functional; method in brief: as §2
Mus musculus [31] = test: Antidiabetic activity in ICR mouse assessed as decrease in blood glucose AUC (0 to 120 mins) administered for 30 mins prior to glucose challenge measured after 4 hrs by OGTT; format: functional, organism-based
Method in brief: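 ICR mice fasted 16 h, then given a single dose of 15 or 50 mg/kg; vehicle 0.5% methylcellulose (10 mL/kg), LAF237 30 mg/kg as positive control. Oral glucose 2.5 g/kg given 30 min after dosing (legend says 4 h). Blood glucose read at 0, 15, 30, 60, 90, 120 min for AUC0–120. Mean ± SE, n = 10; Student's t-test.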

Mus musculus [32] = test: Antidiabetic activity in ICR mouse assessed as decrease in blood glucose AUC (0 to 120 mins) at 50 mg/kg administered for 30 mins prior to glucose challenge measured after 4 hrs by OGTT relative to vehicle-treated control; format: functional; set-up: scale not given: the % may be the effect or the level left
Method in brief: (§3)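 ICR mice were fasted 16 h and given one dose in 0.5% methylcellulose vehicle (10 mL/kg). An oral glucose load of 2.5 g/kg followed; methods state 30 min after dosing, the figure legend 4 h.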

Mus musculus [33] = test: Antidiabetic activity in ICR mouse assessed as decrease in blood glucose AUC (0 to 120 mins) at 15 mg/kg administered for 30 mins prior to glucose challenge measured after 4 hrs by OGTT relative to vehicle-treated control; format: functional; set-up: scale not given: the % may be the effect or the level left; method in brief: as §3
Mus musculus [34] = test: Antidiabetic activity in ICR mouse assessed as decrease in blood glucose AUC (0 to 120 mins) at 30 mg/kg administered for 30 mins prior to glucose challenge measured after 4 hrs by OGTT relative to vehicle-treated control; format: functional; set-up: scale not given: the % may be the effect or the level left; method in brief: as §3

CYP3A4, sequence (P08684 whole entry): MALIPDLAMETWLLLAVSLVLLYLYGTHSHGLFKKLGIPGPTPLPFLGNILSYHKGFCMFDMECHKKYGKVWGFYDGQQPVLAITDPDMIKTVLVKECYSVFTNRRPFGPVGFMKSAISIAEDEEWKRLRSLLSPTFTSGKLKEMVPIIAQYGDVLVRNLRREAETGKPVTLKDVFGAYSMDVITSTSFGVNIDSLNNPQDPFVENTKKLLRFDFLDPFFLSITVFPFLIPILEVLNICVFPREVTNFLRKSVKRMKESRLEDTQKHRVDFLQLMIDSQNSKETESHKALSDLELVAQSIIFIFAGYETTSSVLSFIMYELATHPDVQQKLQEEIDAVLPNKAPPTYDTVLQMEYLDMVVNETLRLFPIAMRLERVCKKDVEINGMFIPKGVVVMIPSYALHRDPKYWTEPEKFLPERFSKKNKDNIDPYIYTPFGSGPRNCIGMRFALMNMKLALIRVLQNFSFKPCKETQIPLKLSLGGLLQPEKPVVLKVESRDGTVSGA
CYP2C9, sequence (P11712 whole entry): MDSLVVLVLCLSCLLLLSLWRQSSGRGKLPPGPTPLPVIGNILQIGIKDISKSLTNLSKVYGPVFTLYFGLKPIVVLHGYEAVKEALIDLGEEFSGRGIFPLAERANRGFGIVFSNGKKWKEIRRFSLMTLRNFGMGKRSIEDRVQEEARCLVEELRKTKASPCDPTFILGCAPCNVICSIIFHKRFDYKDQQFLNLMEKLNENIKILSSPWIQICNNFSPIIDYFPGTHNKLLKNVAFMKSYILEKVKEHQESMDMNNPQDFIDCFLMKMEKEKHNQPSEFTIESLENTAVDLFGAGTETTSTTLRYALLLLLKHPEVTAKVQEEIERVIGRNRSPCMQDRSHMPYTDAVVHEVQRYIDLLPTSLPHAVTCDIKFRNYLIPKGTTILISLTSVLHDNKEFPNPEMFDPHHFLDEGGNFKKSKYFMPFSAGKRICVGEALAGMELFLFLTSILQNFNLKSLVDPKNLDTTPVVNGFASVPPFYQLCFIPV
Voltage-gated inwardly rectifying potassium channel KCNH2, sequence (Q12809 whole entry): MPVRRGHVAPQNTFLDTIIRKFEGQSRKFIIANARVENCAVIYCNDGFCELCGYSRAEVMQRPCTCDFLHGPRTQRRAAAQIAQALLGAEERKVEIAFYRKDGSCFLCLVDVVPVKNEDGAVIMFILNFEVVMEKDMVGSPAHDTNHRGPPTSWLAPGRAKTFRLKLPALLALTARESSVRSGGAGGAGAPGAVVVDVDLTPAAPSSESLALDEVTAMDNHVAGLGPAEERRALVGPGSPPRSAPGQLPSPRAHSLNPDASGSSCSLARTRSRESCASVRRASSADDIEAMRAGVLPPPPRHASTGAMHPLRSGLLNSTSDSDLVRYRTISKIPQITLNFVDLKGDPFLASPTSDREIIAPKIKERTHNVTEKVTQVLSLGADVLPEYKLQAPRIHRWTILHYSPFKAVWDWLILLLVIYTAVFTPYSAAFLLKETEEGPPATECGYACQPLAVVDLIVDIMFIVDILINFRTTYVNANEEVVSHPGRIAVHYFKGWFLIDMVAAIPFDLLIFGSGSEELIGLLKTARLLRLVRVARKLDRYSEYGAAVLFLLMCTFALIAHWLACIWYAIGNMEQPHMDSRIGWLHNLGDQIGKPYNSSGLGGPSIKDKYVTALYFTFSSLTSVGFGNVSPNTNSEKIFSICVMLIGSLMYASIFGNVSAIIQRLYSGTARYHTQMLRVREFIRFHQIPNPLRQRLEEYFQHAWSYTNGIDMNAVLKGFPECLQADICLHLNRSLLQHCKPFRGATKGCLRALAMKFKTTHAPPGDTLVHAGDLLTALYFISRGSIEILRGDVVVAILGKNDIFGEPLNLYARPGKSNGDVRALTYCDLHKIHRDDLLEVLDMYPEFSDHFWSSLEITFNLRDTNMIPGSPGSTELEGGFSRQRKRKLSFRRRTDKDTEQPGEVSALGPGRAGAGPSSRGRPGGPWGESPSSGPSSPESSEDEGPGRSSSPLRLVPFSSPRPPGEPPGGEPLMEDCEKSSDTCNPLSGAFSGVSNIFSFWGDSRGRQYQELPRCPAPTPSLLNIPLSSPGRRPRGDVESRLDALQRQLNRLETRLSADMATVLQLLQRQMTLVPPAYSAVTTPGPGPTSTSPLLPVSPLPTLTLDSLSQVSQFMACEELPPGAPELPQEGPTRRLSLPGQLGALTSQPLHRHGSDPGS

- inhibition at 100 µM (CYP2C9): 11.2%
- inhibition at 100 µM (CYP3A4): 7.4%
- bioavailability [2]: 37.8%
- clearance [3]: 116 mL/min/kg
- half-life [4]: 2.27 h
- half-life [5]: 1.45 h
- MRT [6]: 1.48 h
- MRT [7]: 1.47 h
- AUC(0-inf) [8]: 2900 ng·h/mL
- AUC(0-inf) [9]: 2840 ng·h/mL
- AUC(0-t) [10]: 2890 ng·h/mL
- AUC(0-t) [11]: 2730 ng·h/mL
- Cmax [12]: 2960 ng/mL
- Cmax [13]: 2710 ng/mL
- Tmax [14]: 0.3 h
- Tmax [15]: 0.3 h
Structure (SMILES): N#C[C@@H]1C[C@H](F)CN1C(=O)[C@@H](N)Cc1cscn1
- IC50 [1]: 177 µM
- Activity (Mus musculus [16]): 20.4 mmol/L
- Activity (Mus musculus [17]): 20.5 mmol/L
- Activity (Mus musculus [18]): 19.9 mmol/L
- Activity (Mus musculus [19]): 38 mmol/L
- Activity (Mus musculus [20]): 18.1 mmol/L
- Activity (Mus musculus [21]): 20.6 mmol/L
- Activity (Mus musculus [22]): 20.8 mmol/L
- Activity (Mus musculus [23]): 21.8 mmol/L
- Activity (Mus musculus [24]): 41.3 mmol/L
- Activity (Mus musculus [25]): 24.5 mmol/L
- Activity (Mus musculus [26]): 18 mmol/L
- Activity (Mus musculus [27]): 24.1 mmol/L
- Activity (Mus musculus [28]): 27.5 mmol/L
- Activity (Mus musculus [29]): 45.1 mmol/L
- Activity (Mus musculus [30]): 21.5 mmol/L
- Activity (Mus musculus [31]): Dose-dependent effect
- Activity (Mus musculus [32]): 12.8%
- Activity (Mus musculus [33]): 10.7%

Structure (SMILES): N#C[C@@H]1CCCN1C(=O)CNC12CC3CC(CC(O)(C3)C1)C2 [VILDAGLIPTIN]
- Activity (Mus musculus [21]): 21.4 mmol/L
- Activity (Mus musculus [22]): 20.7 mmol/L
- Activity (Mus musculus [23]): 21 mmol/L
- Activity (Mus musculus [24]): 31.3 mmol/L
- Activity (Mus musculus [26]): 17.9 mmol/L
- Activity (Mus musculus [34]): 19.9%
